Assay results reported in ChEMBL document CHEMBL3124767, “Synthesis, biological evaluation and molecular modelling studies of 4-anilinoquinazoline derivatives as protein kinase inhibitors” (Bioorg Med Chem, 2014).

Assays:
[1] = molecular target: Dual specificity tyrosine-phosphorylation-regulated kinase 1A (Rattus norvegicus, UniProt Q63470); experiment: Inhibition of rat recombinant GST-fused DYRK1A expressed in Escherichia coli using KKISGRLSPIMTEQ as substrate by scintillation counting in presence of [gamma-33P]ATP
[2] = molecular target: Glycogen synthase kinase-3 (Sus scrofa, UniProt B2LUN4+I6LNT8); experiment: Inhibition of GSK3 alpha/beta in pig brain using YRRAAVPPSPSLSRHSSPHQpSEDEEE as substrate by scintillation counting in presence of [gamma-33P]ATP
Method in brief: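 Native GSK-3α/β from porcine brain, run in triplicate in buffer A (10 mM MgCl2, 1 mM EGTA, 1 mM DTT, 25 mM Tris–HCl pH 7.5, 50 µg heparin/mL) with GS-1 peptide substrate and 15 µM [γ-33P]ATP final, 30 min at 30 °C; spotted on P81 phosphocellulose, acid-washed, counted. Single 10 µM screen, then dose–response (usually 0.01–10 µM) for IC50; blank-subtracted, % of uninhibited activity.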

[3] = Inhibition of CK1 delta/epsilon in pig brain using RRKHAAIGpSAYSITA as substrate by scintillation counting in presence of [gamma-33P]ATP; design: species or system Sus scrofa
[4] = molecular target: Cyclin-dependent kinase 5/CDK5 activator 1 (Homo sapiens, UniProt Q00535); experiment: inhibition of human recombinant CDK5/p25 using histone H1 as substrate by scintillation counting in presence of [gamma-33P]ATP; assay type: protein-complex assay
Method in brief: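 Human recombinant CDK5/p25 in buffer A (Tris-HCl pH 7.5, MgCl2, EGTA, DTT, heparin) with 1 mg/mL histone H1 and 15 µM [γ-33P]ATP. Run 30 min at 30 °C in triplicate. P81 filter binding, phosphoric acid washes, scintillation counting. Activity is % of maximal after blank subtraction. Compounds screened at 10 µM; IC50 from dose-response curves.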

[5] = molecular target: Dual specificity protein kinase CLK1 (Homo sapiens, UniProt P49759); experiment: Inhibition of human recombinant GST-fused CLK1 expressed in Escherichia coli using GRSRSRSRSRSR as substrate
Method in brief: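 GST-tagged human CLK1 made in E. coli. Buffer A (MgCl2, EGTA, DTT, 25 mM Tris-HCl pH 7.5, heparin) with 0.15 mg BSA/mL, RS peptide substrate at 1 µg/assay, 15 µM final ATP. Run 30 min at 30 °C in triplicate. Activity is given as % of the no-inhibitor maximum after blank subtraction. Compounds screened at 10 µM; IC50 from dose-response curves (usually 0.01–10 µM).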

Chain of Cyclin-dependent kinase 5/CDK5 activator 1 (Q00535 whole entry): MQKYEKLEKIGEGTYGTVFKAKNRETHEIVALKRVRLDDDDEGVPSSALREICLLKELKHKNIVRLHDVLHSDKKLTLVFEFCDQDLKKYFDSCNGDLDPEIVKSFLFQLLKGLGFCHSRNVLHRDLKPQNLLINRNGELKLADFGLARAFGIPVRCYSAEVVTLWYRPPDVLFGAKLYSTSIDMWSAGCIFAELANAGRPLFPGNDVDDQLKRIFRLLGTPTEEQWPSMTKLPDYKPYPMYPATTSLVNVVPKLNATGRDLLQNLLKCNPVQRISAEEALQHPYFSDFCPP
Chain of Cyclin-dependent kinase 5/CDK5 activator 1 (Q15078 whole entry, further chain): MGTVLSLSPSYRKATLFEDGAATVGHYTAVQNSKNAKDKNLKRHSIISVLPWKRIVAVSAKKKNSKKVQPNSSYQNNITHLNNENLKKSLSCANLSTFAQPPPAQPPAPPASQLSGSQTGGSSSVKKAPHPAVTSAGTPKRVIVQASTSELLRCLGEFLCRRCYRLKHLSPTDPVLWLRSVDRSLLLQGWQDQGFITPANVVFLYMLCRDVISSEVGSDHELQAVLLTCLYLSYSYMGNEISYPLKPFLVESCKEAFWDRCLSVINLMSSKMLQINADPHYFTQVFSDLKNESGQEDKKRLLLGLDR
Chain of Dual specificity protein kinase CLK1 (P49759 whole entry, the tested form may be a part): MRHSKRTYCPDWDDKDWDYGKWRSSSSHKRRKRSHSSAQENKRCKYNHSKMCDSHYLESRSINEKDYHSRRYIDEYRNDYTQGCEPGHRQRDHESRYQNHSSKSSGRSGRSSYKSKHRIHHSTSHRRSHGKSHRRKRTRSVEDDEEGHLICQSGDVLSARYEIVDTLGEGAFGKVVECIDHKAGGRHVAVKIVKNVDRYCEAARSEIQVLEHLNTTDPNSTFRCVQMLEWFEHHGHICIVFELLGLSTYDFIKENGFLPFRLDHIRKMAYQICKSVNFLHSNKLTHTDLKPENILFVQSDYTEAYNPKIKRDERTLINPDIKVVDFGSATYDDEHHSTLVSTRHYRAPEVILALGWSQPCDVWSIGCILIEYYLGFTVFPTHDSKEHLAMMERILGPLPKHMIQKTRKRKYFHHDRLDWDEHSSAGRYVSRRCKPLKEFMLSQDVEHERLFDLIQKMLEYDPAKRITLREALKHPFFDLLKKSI

SMILES	IC50 [1] [µM]	IC50 [2] [µM]	IC50 [3] [µM]	IC50 [4] [µM]	IC50 [5] [µM]
COc1ccc(Nc2ncnc3cc(OC)c(OC)cc23)cc1OC	≥ 10	3	> 10	> 10	1.5
COc1ccc(Nc2ncnc3cc(OC)c(OC)cc23)cc1	> 10	> 10	> 10	> 10	> 10
COc1cc2ncnc(Nc3ccc(C(F)(F)F)cc3)c2cc1OC	> 10	> 10	> 10	> 10	> 10
COc1cc2ncnc(Nc3ccc(OC(F)(F)F)cc3)c2cc1OC	> 10	> 10	> 10	> 10	> 10
COc1cc2ncnc(Nc3ccc(NC(C)=O)cc3)c2cc1OC	> 10	> 10	> 10	> 10	> 10
COc1cc2ncnc(Nc3ccc(F)c(Cl)c3)c2cc1OC	> 10	> 10	> 10	> 10	7.6
COc1cc2ncnc(Nc3ccc(C)c(C)c3)c2cc1OC	> 10	> 10	> 10	> 10	> 10
COc1cc2ncnc(Nc3ccc(C(C)=O)cc3)c2cc1OC	> 10	> 10	> 10	> 10	≥ 10
COc1cc2ncnc(Nc3cccc(C(F)(F)F)c3)c2cc1OC	> 10	> 10	> 10	> 10	> 10
COc1cc2ncnc(Nc3ccccc3)c2cc1OC	> 10	> 10	> 10	> 10	≥ 10
O=C1Nc2cc(Br)ccc2/C1=C1/Nc2ccccc2/C1=N\O [6BIO]	–	–	–	–	2.1
